Measured values of several laboratories.
Lines come from different studies, so protocols differ.
Target: Phosphatidylinositol 4,5-bisphosphate 3-kinase catalytic subunit gamma isoform (PIK3CG, Homo sapiens, UniProt P48736)

Compound	assay	conditions	quantity	value
Cn1cc(-c2cc(F)cc(N3CCn4c(cc5c4CCCC5)C3=O)c2CO)cc(Nc2ccc(N3CCN(C4COC4)CC3)cn2)c1=O	enzyme activity, inhibitor	0.1 µM	inhibition	5%
C#Cc1n[nH]c2c(-c3cn([C@@H](C)c4ccccc4)c(=O)[nH]c3=O)cc(F)cc12	enzyme activity, inhibitor	0.1 µM	inhibition	7.4%
Cn1cc(-c2cccc(N3CCc4c(sc5c4CC(C)(C)C5)C3=O)c2CO)cc(Nc2ccncn2)c1=O	enzyme activity, inhibitor	1 µM	inhibition	-1%
C#Cc1n[nH]c2c(-c3cn([C@@H](C)c4ccccn4)c(=O)[nH]c3=O)cc(F)cc12	enzyme activity, inhibitor	0.1 µM	inhibition	1.9%
N#CC1(c2ccccn2)CCN(Cc2cc(C(=O)O)c(=O)n3ccccc23)CC1	cell-free assay, competition with immobilised ligand	1 µM	remaining binding	91%
Nc1ncc(-c2nc(N3CCOCC3)nc(N3CCOCC3)n2)c(C(F)F)n1	binding, competition with immobilised ligand	10 µM	remaining binding	0%
Cn1cncc1[C@](O)(COc1ccc(C#N)cc1-c1ccc(OC(F)(F)F)cc1)c1ccc(C#N)cc1	cell-free assay, competition with immobilised ligand	1 µM	remaining binding	100%
Cc1nn(C)cc1-c1nc2c(N3CCN(Cc4ccc(Cl)cc4)CC3)c(Cl)cnc2[nH]1	binding, competition with immobilised ligand	1 µM	remaining binding	100%
COc1ncccc1-c1cnn2ccc(N3CCN(C(=O)OC(C)C)CC3)nc12	binding, competition with immobilised ligand	1 µM	remaining binding	100%
